# From ChEMBL document CHEMBL1152545, “Fluorinated indazoles as novel selective inhibitors of nitric oxide synthase (NOS): synthesis and biological evaluation” (Bioorg Med Chem, 2009)
# Columns and labels:
# [1] = target: Nitric oxide synthase, inducible (Rattus norvegicus) (UniProt Q06518); assay: Inhibition of Wistar rat NOS2 assessed as L-[3H]citrulline formation at 1 mM by liquid scintillation counting relative to control in presence of EDTA
# How it was run: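 NOS-II source: lung homogenate (0.1 g/mL, Tris/DTT/protease inhibitors, pH 7.6, 2500g supernatant) from male Wistar rats 6 h after iv LPS 10 mg/kg in saline. 10 µL sample incubated 30 min at 37 °C with 10 µM L-arginine plus 40 nM L-3H-arginine, H4-biopterin, FAD, CaCl2, 10 mM EDTA; NADPH started reaction. Compound 1 mM; three experiments in triplicate; mean ± SEM.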
# Nitric oxide synthase 1 [2] = target: T1, Nitric oxide synthase 1 (Homo sapiens, UniProt P29475); assay: Inhibition of NOS1
# T1 sequence (P29475 whole entry): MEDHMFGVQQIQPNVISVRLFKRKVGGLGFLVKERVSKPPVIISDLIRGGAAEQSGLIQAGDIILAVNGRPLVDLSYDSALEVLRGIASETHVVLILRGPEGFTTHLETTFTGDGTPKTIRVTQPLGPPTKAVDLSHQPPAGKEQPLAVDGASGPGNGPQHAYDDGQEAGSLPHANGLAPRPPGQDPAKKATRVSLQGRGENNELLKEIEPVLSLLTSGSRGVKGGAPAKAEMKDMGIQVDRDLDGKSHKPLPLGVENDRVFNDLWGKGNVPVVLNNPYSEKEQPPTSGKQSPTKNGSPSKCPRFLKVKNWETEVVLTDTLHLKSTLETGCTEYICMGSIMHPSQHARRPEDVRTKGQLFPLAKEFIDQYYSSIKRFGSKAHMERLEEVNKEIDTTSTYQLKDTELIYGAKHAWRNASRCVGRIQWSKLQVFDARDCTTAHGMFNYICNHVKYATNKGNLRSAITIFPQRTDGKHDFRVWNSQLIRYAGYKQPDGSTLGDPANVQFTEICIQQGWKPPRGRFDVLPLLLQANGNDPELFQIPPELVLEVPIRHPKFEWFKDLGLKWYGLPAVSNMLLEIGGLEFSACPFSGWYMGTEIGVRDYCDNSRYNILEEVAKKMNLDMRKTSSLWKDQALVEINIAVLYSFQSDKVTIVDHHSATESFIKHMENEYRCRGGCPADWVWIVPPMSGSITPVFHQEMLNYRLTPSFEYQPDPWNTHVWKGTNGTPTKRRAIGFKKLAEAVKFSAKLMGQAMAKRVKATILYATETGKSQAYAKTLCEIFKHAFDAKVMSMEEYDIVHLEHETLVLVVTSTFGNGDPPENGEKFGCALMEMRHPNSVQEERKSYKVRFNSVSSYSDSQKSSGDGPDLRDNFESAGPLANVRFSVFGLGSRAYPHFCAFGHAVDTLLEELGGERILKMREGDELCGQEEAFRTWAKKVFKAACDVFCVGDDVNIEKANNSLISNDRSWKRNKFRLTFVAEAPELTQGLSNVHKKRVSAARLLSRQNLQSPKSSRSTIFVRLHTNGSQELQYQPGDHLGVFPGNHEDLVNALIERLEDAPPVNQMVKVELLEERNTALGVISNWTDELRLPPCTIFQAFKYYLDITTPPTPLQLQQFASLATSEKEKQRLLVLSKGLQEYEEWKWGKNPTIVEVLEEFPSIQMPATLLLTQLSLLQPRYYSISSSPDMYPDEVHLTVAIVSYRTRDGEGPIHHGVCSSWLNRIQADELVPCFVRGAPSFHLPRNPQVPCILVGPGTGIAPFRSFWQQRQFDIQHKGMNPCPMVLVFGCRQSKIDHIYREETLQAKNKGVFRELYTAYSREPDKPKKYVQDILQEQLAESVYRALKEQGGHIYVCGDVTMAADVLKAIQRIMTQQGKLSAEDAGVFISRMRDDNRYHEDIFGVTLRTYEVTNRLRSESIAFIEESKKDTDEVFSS
# Nitric oxide synthase 1 [3] = target: T1, Nitric oxide synthase 1; assay: Inhibition of recombinant NOS1 assessed as citrulline formation
# [4] = target: Nitric oxide synthase, inducible (Homo sapiens, UniProt P35228); assay: Inhibition of NOS2
# Sequence of Nitric oxide synthase, inducible (P35228 whole entry): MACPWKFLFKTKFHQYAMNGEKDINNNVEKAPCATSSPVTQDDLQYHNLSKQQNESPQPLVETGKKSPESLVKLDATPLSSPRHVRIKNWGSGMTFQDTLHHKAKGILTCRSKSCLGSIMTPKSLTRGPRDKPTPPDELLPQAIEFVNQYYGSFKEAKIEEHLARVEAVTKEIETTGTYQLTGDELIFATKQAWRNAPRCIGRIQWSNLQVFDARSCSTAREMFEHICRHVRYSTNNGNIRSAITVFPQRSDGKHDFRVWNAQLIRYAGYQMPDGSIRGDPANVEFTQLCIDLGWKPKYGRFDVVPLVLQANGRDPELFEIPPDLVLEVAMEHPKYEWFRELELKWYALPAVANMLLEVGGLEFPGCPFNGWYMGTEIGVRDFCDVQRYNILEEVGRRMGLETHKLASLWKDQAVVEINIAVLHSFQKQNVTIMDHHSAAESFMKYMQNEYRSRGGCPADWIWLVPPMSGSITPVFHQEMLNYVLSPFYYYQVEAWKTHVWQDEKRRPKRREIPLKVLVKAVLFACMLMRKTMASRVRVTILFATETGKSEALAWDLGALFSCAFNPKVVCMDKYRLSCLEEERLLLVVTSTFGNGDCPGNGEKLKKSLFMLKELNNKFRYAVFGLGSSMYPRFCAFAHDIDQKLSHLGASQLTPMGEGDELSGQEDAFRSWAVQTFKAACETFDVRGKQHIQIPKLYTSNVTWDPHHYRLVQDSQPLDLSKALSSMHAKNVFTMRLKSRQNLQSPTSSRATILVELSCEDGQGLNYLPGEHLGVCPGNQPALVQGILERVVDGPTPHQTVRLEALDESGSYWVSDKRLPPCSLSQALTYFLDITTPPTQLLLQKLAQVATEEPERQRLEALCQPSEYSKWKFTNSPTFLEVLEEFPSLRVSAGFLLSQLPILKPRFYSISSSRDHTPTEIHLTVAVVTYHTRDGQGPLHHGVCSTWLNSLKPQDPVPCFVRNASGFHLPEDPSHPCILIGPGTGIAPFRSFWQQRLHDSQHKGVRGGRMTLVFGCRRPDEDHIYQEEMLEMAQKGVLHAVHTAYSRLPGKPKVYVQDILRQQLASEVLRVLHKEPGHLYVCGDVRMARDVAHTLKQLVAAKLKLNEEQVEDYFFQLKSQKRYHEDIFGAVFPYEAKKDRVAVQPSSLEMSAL
# How it was run: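 NOS-II source was lung homogenate (2500g supernatant) from male Wistar rats killed 6 h after iv LPS 10 mg/kg. Incubation ran 30 min at 37 °C, pH 7.6, with 10 µM L-arginine, 40 nM L-3H-arginine, cofactors and 0.75 mM NADPH, plus 10 mM EDTA to exclude NOS-I. Read-out was 3H-citrulline formed. Compounds were tested at 1 mM, or 0.1–1 mM for dose-response, in three experiments run in triplicate.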
# [5] = target: Nitric oxide synthase, inducible (Rattus norvegicus) (UniProt Q06518); assay: Inhibition of Wistar rat NOS2 assessed as L-[3H]citrulline formation by liquid scintillation counting relative to control in presence of EDTA
# How it was run: (§1)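 Lung homogenate (0.1 g/mL, pH 7.6 Tris with protease inhibitors, 2500g supernatant) from male Wistar rats given 10 mg/kg LPS iv in saline 6 h before. L-3H-arginine (40 nM, plus 10 µM L-arginine) to L-3H-citrulline conversion, 0.75 mM NADPH, 30 min at 37 °C, 10 mM EDTA. Compound at 0.1, 0.5 or 1 mM. Three experiments in triplicate.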
# [6] = target: Nitric oxide synthase, inducible (Rattus norvegicus) (UniProt Q06518); assay: Inhibition of Wistar rat NOS2 assessed as enzyme activity at 1 mM by liquid scintillation counting relative to control in presence of EDTA; design: scale not given: the % may be the effect or the level left; how it was run: as §1
# [7] = target: Nitric oxide synthase, inducible (Rattus norvegicus) (UniProt Q06518); assay: Inhibition of Wistar rat NOS2 assessed as enzyme activity at 0.5 mM by liquid scintillation counting relative to control in presence of EDTA; design: scale not given: the % may be the effect or the level left; how it was run: as §1
# [8] = target: Nitric oxide synthase, inducible (Rattus norvegicus) (UniProt Q06518); assay: Inhibition of Wistar rat NOS2 assessed as enzyme activity at 0.1 mM by liquid scintillation counting relative to control in presence of EDTA; design: scale not given: the % may be the effect or the level left; how it was run: as §1
# Sequence of Nitric oxide synthase, inducible (Rattus norvegicus) (Q06518 whole entry): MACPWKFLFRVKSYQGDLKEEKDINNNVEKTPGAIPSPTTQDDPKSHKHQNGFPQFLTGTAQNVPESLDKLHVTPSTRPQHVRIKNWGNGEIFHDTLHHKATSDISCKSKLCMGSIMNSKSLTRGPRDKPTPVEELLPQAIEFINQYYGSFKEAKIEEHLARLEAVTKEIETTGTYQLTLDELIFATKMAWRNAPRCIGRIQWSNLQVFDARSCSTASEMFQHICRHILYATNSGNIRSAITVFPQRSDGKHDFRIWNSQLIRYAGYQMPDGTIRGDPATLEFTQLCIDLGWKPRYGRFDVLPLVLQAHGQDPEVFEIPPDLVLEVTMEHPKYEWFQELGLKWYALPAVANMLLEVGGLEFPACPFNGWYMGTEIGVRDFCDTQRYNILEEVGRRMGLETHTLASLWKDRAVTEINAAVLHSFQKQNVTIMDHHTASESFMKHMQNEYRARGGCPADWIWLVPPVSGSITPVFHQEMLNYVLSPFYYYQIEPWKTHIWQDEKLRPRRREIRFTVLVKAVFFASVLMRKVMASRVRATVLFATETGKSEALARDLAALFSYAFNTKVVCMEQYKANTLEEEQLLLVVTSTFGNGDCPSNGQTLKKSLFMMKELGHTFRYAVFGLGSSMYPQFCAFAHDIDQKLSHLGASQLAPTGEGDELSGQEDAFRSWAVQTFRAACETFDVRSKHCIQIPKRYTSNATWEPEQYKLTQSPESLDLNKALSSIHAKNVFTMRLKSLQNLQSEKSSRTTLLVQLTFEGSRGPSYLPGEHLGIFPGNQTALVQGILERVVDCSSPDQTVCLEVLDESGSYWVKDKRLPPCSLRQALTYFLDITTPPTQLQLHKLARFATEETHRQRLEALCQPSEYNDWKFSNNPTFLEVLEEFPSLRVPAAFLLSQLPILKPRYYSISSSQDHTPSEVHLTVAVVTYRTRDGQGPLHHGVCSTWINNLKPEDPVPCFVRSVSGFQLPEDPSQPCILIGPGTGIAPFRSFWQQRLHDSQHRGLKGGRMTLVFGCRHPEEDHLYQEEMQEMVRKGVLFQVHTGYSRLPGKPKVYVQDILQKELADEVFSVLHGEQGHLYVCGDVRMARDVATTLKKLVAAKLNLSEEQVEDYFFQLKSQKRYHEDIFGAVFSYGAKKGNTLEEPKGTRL
inhibition [1],SMILES,IC50 (Nitric oxide synthase 1 [2]),other results
36%,Cn1cc2cccc([N+](=O)[O-])c2n1,,
,O=[N+]([O-])c1cccc2[nH]ncc12,3.1 µM,
,Nc1cccc2cn[nH]c12,,IC50 (Nitric oxide synthase 1 [3]): 115 µM
,O=[N+]([O-])c1ccc2[nH]ncc2c1,47 µM,
4%,Cc1n[nH]c2c1C(=O)CCC2,,
,Nc1ccc2[nH]ncc2c1,,IC50 (Nitric oxide synthase 1 [3]): > 1000 µM
,Brc1ccc2cn[nH]c2c1,4.3 µM,
,O=[N+]([O-])c1ccc2cn[nH]c2c1,32 µM,
,Clc1ccc2[nH]ncc2c1,59 µM,
,O=c1[nH][nH]c2ccccc12,,IC50 (Nitric oxide synthase 1 [3]): > 1000 µM
,Nc1ccc2cn[nH]c2c1,,IC50 (Nitric oxide synthase 1 [3]): > 1000 µM
,CCc1n[nH]c2ccccc12,,IC50 (Nitric oxide synthase 1 [3]): 310 µM
23%,O=C1CCCc2[nH]ncc21,,
83%,Cc1n[nH]c2c(F)c(F)c(F)c(F)c12,,
,Ic1ccc2[nH]ncc2c1,37 µM,
2%,CC1(C)CC(=O)c2cn[nH]c2C1,,
,Brc1cccc2[nH]ncc12,2.4 µM,

inhibition [1],SMILES,IC50 (Nitric oxide synthase 1 [2]),other results
10%,Cn1nc(Br)c2cccc([N+](=O)[O-])c21,,
7%,Cn1nc2c([N+](=O)[O-])cccc2c1Br,,
,O=[N+]([O-])c1ccc2c(Cl)n[nH]c2c1,158 µM,
37%,Fc1c(F)c(F)c2c(-c3ccccc3)n[nH]c2c1F,,
21%,Fc1c(F)c(F)c2c(C(F)(F)F)n[nH]c2c1F,,
,Clc1n[nH]c2ccccc12,,IC50 (Nitric oxide synthase 1 [3]): 100 µM
,Brc1cccc2cn[nH]c12,14 µM,
,Clc1cccc2[nH]ncc12,44 µM,
25%,Cn1ncc2cccc([N+](=O)[O-])c21,,
6%,Oc1n[nH]c2c(F)c(F)c(F)c(F)c12,,
20%,CC12CCC(C3C=NN=C31)C2(C)C (racemic),,
22%,Cc1n[nH]c2c1C(=O)CC(C)(C)C2,,
,Brc1ccc2[nH]ncc2c1,72 µM,
,Clc1ccc2cn[nH]c2c1,22 µM,
,Clc1cccc2cn[nH]c12,4.2 µM,
,c1ccc2[nH]ncc2c1 [INDAZOLE],,IC50 (Nitric oxide synthase 1 [3]): 178 µM
,Ic1cccc2[nH]ncc12,17 µM,

SMILES,inhibition [1],IC50 (Nitric oxide synthase 1 [2]),other results
O=[N+]([O-])c1cccc2c(Br)n[nH]c12,97%,0.17 µM,IC50 [4]: 0.29 µM
O=[N+]([O-])c1cccc2cn[nH]c12 [7-NITROINDAZOLE],84%,,IC50 [4]: 5.8 µM
Fc1c(F)c(F)c(-c2n[nH]c3c(F)c(F)c(F)c(F)c23)c(F)c1F,80%,,inhibition [5]: Dose-dependent effect; Activity [6]: 20%; Activity [7]: 58%; Activity [8]: 90%; IC50 [4]: 400 µM
